# Source: ChEMBL document CHEMBL1141268, “Glycogen synthase kinase-3 (GSK-3) inhibitory activity and structure-activity relationship (SAR) studies of the manzamine alkaloids. Potential for Alzheimer's disease” (J Nat Prod, 2007)
# Calls of active or inactive are those of the source. The rule behind the calls is not given here.
# Tests used:
# [1] = biological target: T1, Glycogen synthase kinase-3 beta (Homo sapiens, UniProt P49841); test: Inhibition of human recombinant GSKbeta at 25 uM
# How it was run: (§1)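 Recombinant human GSK-3β in 11 mM MOPS pH 7.4, 0.2 mM EDTA, 1.25 mM EGTA, 26.25 mM MgCl2, 0.25 mM orthovanadate. Substrate was 62.5 µM GS-2 peptide, with γ-[33P]ATP plus unlabeled ATP at 12.5 µM final. Reaction ran 30 min at 30 °C. Aliquots were spotted on P81 phosphocellulose, washed and scintillation-counted. IC50 came from nonlinear regression of inhibition curves.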
# Target sequence in this assay (P49841 whole entry, looked up): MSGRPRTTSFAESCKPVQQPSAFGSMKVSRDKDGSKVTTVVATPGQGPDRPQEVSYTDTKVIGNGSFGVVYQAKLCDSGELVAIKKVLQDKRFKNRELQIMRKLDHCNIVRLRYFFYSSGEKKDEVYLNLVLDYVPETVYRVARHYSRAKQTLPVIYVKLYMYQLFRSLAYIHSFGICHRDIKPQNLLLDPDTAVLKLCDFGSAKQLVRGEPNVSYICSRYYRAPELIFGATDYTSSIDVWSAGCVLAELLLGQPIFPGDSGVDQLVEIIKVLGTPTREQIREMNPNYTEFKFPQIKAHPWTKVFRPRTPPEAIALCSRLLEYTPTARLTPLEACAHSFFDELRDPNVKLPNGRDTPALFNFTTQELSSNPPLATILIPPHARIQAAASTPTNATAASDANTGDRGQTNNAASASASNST
# [2] = biological target: T1, Glycogen synthase kinase-3 beta; test: Inhibition of human recombinant GSKbeta; how it was run: as §1
# Target sequence in this assay (P49841 whole entry): as the sequence (P49841 whole entry, looked up) above
# [3] = Inhibition of recombinant PKA
# How it was run: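 Recombinant PKA catalytic subunit in ADBI buffer with Kemptide substrate and 35 µM unlabeled ATP. Incubated 20 min; otherwise as the other kinase assays (γ-[33P]ATP, P81 filter binding, scintillation counting).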
# [4] = biological target: Cyclin-dependent kinase 5/CDK5 activator 1 (Homo sapiens, UniProt Q00535); test: Inhibition of human recombinant CDK5/p35; format: protein-complex assay
# Sequence of Cyclin-dependent kinase 5/CDK5 activator 1 (Q00535 whole entry): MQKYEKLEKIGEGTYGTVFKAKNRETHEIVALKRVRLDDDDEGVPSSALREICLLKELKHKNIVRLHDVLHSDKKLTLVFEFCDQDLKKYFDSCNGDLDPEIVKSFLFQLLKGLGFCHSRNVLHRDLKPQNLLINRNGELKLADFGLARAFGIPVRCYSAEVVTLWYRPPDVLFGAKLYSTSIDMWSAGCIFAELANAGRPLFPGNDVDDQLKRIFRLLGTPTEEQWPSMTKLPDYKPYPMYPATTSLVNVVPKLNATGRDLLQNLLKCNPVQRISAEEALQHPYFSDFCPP
# Sequence of Cyclin-dependent kinase 5/CDK5 activator 1 (Q15078 whole entry, further chain): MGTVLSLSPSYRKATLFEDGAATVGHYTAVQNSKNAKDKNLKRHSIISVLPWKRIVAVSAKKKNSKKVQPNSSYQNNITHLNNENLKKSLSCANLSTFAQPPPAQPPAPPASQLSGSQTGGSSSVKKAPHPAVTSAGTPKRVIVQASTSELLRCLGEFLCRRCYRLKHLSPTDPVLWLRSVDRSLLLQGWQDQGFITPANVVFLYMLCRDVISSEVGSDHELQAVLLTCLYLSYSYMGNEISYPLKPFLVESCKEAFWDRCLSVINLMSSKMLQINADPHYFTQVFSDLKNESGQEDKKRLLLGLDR
# How it was run: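 Human recombinant cdk5-p35 with histone H1 substrate, run as the GSK-3β protocol: 11 mM MOPS pH 7.4, 0.2 mM EDTA, 1.25 mM EGTA, 26.25 mM MgCl2, 0.25 mM sodium orthovanadate, γ-[33P]ATP plus unlabeled ATP (12.5 µM final). Incubated 30 min at 30 °C, spotted on P81 phosphocellulose, washed, scintillation counted. IC50 by nonlinear regression of inhibition curves.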
# [5] = biological target: Cyclin-dependent kinase 1 (Homo sapiens) (UniProt P06493); test: Inhibition of recombinant CDK1
# Sequence of Cyclin-dependent kinase 1 (Homo sapiens) (P06493 whole entry, looked up): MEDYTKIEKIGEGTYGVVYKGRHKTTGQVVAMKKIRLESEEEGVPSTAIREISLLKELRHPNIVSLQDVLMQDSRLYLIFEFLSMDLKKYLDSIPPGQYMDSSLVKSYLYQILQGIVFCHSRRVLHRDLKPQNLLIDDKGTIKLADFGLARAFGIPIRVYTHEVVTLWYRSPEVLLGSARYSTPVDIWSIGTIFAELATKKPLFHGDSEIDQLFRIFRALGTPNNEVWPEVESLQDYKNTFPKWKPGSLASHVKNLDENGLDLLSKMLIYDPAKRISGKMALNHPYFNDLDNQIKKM
# How it was run: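 Recombinant CDK-1 in ADBI buffer (20 mM MOPS pH 7.2, 25 mM β-glycerol phosphate, 5 mM EGTA, 1 mM sodium orthovanadate). Histone H1 substrate at […] and ATP at 22 µM final. Reaction run 15 min at 30 °C.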
# [6] = biological target: Glycogen synthase kinase-3 alpha (Homo sapiens) (UniProt P49840); test: Inhibition of recombinant GSKalpha
# Sequence of Glycogen synthase kinase-3 alpha (Homo sapiens) (P49840 2-483 limits assumed): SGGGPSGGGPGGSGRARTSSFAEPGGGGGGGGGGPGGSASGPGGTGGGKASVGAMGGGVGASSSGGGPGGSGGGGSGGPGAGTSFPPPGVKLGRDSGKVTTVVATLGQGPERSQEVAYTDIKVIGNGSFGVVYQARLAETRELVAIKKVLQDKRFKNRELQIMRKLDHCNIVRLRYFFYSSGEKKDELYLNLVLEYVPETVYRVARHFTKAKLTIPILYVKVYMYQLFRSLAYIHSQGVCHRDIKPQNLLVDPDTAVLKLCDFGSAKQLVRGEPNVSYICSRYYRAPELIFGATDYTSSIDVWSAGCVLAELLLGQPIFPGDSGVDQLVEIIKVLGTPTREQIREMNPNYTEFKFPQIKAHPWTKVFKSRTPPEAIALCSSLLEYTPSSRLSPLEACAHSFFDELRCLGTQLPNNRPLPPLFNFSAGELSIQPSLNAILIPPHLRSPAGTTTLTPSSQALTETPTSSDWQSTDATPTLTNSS
# How it was run: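 Recombinant GSK-3α, run as the GSK-3β radiometric protocol: MOPS pH 7.4 buffer with EDTA, EGTA, MgCl2 and orthovanadate, plus γ-[33P]ATP. GS-2 peptide at 20 µM final and ATP at 26 µM. Incubated 12 min, then P81 filter binding and scintillation counting. IC50 by nonlinear regression.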
# [7] = Inhibition of recombinant MAPK
# How it was run: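 ERK1 (recombinant MAP kinase) in ADBI buffer (20 mM MOPS pH 7.2, 25 mM β-glycerol phosphate, 5 mM EGTA, 1 mM sodium orthovanadate) with 10 µg myelin basic protein as substrate. ATP at 20 µM final. Incubated 15 min; otherwise as the GSK-3β radiometric P81 filter assay.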
SMILES,inhibition [1],IC50 [2],also measured
O[C@]12C=C(c3nccc4c3[nH]c3ccccc34)C3CCN(CCCC/C=C\CC1)C[C@@]31C[C@]34CC[C@H](CCCN3[C@H]12)O4 (stereo not given in full),88.4%,,
O=C1CCCN2[C@@H](CC1)C[C@]13CN4CCCC/C=C\CC[C@](O)(C=C(c5nccc6c5[nH]c5c(OS(=O)(=O)c7ccc(Br)cc7)cccc56)C1CC4)[C@H]23 (stereo not given in full),63%,23 µM,
COc1cccc2c3ccnc(C4=C[C@@]5(O)CC/C=C\CCCCN6CCC4[C@]4(C[C@@H]7/C=C\CCCCN7[C@H]45)C6)c3n(C)c12 (stereo not given in full),72.4%,,
CC(=O)Nc1nc(C)c(S(=O)(=O)Oc2cccc3c2[nH]c2c(C4=C[C@@]5(O)CC/C=C\CCCCN6CCC4[C@]4(C[C@@H]7CCC(=O)CCCN7[C@H]45)C6)nccc23)s1 (stereo not given in full),78.8%,8.5 µM,
"C1=C(c2nccc3c2[nH]c2ccccc23)C2CCN3CCCC/C=C\C/C=C/1[C@@H]1N4CCCC/C=C\[C@H]4C[C@]21C3 (stereo not given in full) [12,13-DEHYDROMANZAMINE A]",71.2%,5.4 µM,
O=C1CCCN2[C@@H](CC1)C[C@]13CN4CCCC/C=C\CC[C@](O)(C=C(c5nccc6c5[nH]c5ccccc56)C1CC4)[C@H]23 (stereo not given in full) [MANZAMINE E],,25 µM,
O[C@]12C=C(c3nccc4c3[nH]c3ccccc34)[C@@H]3CCN(CCCCCCCC1)C[C@@]31C[C@@H]3CCCCCCN3[C@H]12,0%,,
O[C@]12C=C(c3nccc4c3[nH]c3ccccc34)[C@@H]3CCN(CCCC/C=C\CC1)C[C@@]31C[C@@H]3/C=C\CCCCN3[C@H]12 [MANZAMINE A],,10.2 µM,Activity [3]: inactive; IC50 [4]: 1.5 µM; Activity [5]: inactive; Activity [6]: inactive; Activity [7]: inactive
Oc1cccc2c1[nH]c1c(C3=C[C@@]4(O)CC/C=C\CCCCN5CC[C@@H]3[C@]3(CC6/C=C\CCCCN6[C@H]34)C5)nccc12 (stereo not given in full),,4.8 µM,
Oc1ccc2[nH]c3c(C4=C[C@@]5(O)CC/C=C\CCCCN6CCC4[C@]4(C[C@@H]7/C=C\CCCCN7[C@H]45)C6)nccc3c2c1 (stereo not given in full),74.3%,16.6 µM,
CC(C)COc1cccc2c3ccnc(C4=C[C@@]5(O)CC/C=C\CCCCN6CCC4[C@]4(C[C@@H]7/C=C\CCCCN7[C@H]45)C6)c3n(CC(C)C)c12 (stereo not given in full),24.2%,,
CCCCCCCCCCCCn1c2ccccc2c2ccnc(C3=C[C@@]4(O)CC/C=C\CCCCN5CC[C@@H]3[C@]3(C[C@@H]6/C=C\CCCCN6[C@H]34)C5)c21,0%,,
COC(=O)CCCCn1c2ccccc2c2ccnc(C3=C[C@@]4(O)CC/C=C\CCCCN5CCC3[C@]3(C[C@@H]6/C=C\CCCCN6[C@H]34)C5)c21 (stereo not given in full),3%,,
Cc1ccc(S(=O)(=O)Oc2cccc3c2[nH]c2c(C4=C[C@@]5(O)CC/C=C\CCCCN6CCC4[C@]4(C[C@H]7/C=C\CCCCN7[C@H]45)C6)nccc23)cc1 (stereo not given in full),80.4%,,
"CC(=O)Oc1cccc2c1[nH]c1c(C3=C/C4=C/C/C=C\CCCCN5CCC3[C@]3(C[C@@H]6/C=C\CCCCN6[C@@H]43)C5)nccc12 (stereo not given in full) [12,13-DEHYDRO-8-O-ACETYLMANZAMINE A]",79.1%,4.8 µM,
O=C1CCCN2[C@@H](CC1)C[C@]13CN4CCCC/C=C\CC[C@](O)(C=C(c5nccc6c5[nH]c5c(OS(=O)(=O)c7ccc(Cl)cc7)cccc56)C1CC4)[C@H]23 (stereo not given in full),76.7%,7.2 µM,
CCOc1cccc2c3ccnc(C4=C[C@@]5(O)CC/C=C\CCCCN6CCC4[C@]4(C[C@@H]7/C=C\CCCCN7[C@H]45)C6)c3n(CC)c12 (stereo not given in full) [9-N-ETHYL-8-ETHOXY-MANZAMINE A],78%,10.4 µM,
Oc1cccc2c1[nH]c1c(C3=C[C@@]4(O)CCCCCCCCN5CCC3[C@]3(C[C@@H]6CCCCCCN6[C@H]34)C5)nccc12 (stereo not given in full),29%,,
